What was measured:
Cavia porcellus = species on record: Cavia porcellus; assay: Dose representing 50% inhibition of positive chronotropic response to histamine in guinea pig atrium (5 x 10e -6M); format: functional; details: Cardiac atrium, read-out: ED50 (the source's name)
Outline: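 Isolated right atria from guinea pig, three to four preparations per compound. Test agent added 10 min ahead of histamine (5 × 10⁻⁶ M). Read-out is inhibition of the histamine-induced rise in atrial rate. Percent inhibition plotted against log concentration, and the 50%-inhibiting dose read from that curve; means ± SE.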

Canis familiaris = assay: Reduction in acid response to histamine(160 ug/kg/h i.v.) in anesthetized dogs with acute gastric fistula.; format: functional; details: Canis lupus familiaris, Stomach, iv
Outline: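 Mongrel dogs of 8–10 kg, fasted 24 h and anesthetized with pentobarbital 30 mg/kg i.v. Pylorus and esophagus ligated, with a stainless steel cannula in the stomach. Histamine infused at 160 μg/(kg h), drugs given i.v., gastric juice collected every 15 min. Inhibition taken from predrug minus minimum acid output (within 45 min). ED50 from a semilog dose-response plot.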

SMILES	EC50 (Cavia porcellus)	ED50 (Canis familiaris)
N#CNC(=N)CCSCc1ccc(CN2CCCCC2)o1	35 µM	
CC(=N)Nc1nc(CSCCC(=N)NC#N)cs1	9.1 µM	
N#CNC(=N)CCSCc1noc(NC(=N)N)n1	> 100 µM	
CN(C)Cc1ccc(CSCCC(=N)NC#N)s1	13 µM	4.4 mg/kg
CN(C)Cc1cccc(OCCCC(=N)NC#N)c1	20 µM	9 mg/kg
NC(=O)CCSCc1csc(N=C(N)N)n1	1 µM	
N#CNC(=N)CCSCc1ccccn1	> 100 µM	
C/N=C(/NC)Nc1nc(CSCCC(=N)NC#N)cs1	> 100 µM	
C/N=C(/CCSCc1[nH]cnc1C)NC#N	> 100 µM	
N#C/N=C(\N)CCSCc1csc(N)n1	> 100 µM	
N#CNC(=N)CCCOc1cccc(CN2CCCCC2)c1	4.7 µM	2.3 mg/kg
N#CNC(=N)CCSCc1csc(NC(=N)N)n1	0.18 µM	0.018 mg/kg
C/N=C(/N)Nc1nc(CSCCC(=N)NC#N)cs1	1.2 µM	
Cc1[nH]cnc1CSCCC(=N)NC#N	> 100 µM	
CN(C)Nc1nc(CSCCC(=N)NC#N)cs1	> 100 µM	
N#CNC(=N)CCSCc1ccc(CN2CCOCC2)o1	> 100 µM	
N#CNC(=N)CCCCc1csc(NC(=N)N)n1	0.12 µM	0.022 mg/kg

SMILES	EC50 (Cavia porcellus)	ED50 (Canis familiaris)
N#CNC(=N)CCSCc1nc[nH]n1	> 100 µM	
N#CNC(=N)CCCOc1cccc(CN2CCCC2)c1	13 µM	3.5 mg/kg
CN(C)Cc1ccc(CSCCC(=N)NC#N)o1	2.1 µM	0.28 mg/kg
C/N=C(/CCSCc1ccc(CN(C)C)o1)NC#N	170 µM	> 10 mg/kg
C/N=C(/CCSCc1csc(N=C(N)N)n1)NC#N	0.98 µM	0.39 mg/kg
C#CC/N=C(/CCSCc1nc[nH]c1C)NC#N	> 100 µM	
Cc1[nH]cnc1CSCCC(=N)NC(N)=O.Cl.Cl	0.9 µM	0.22 mg/kg
CCc1[nH]cnc1CSCCC(=N)NC(N)=O.Cl.Cl	2 µM	0.33 mg/kg
N=C(N)Nc1nc(CSCCC(=N)NC(N)=O)no1	26 µM	
CC(=N)Nc1nc(CSCCC(=N)NC(N)=O)cs1	2.5 µM	
C/N=C(/N)Nc1nc(CSCCC(=N)NC(N)=O)cs1.Cl.Cl	0.32 µM	0.046 mg/kg
N=C(CCSCc1[nH]cnc1C(F)(F)F)NC(N)=O	> 100 µM	
Cl.Cl.N=C(CCSCc1ccccn1)NC(N)=O	12 µM	2.5 mg/kg
Cl.Cl.N=C(CCSCc1nc[nH]n1)NC(N)=O	41 µM	6.9 mg/kg
Cl.Cl.N=C(CCSCc1c[nH]cn1)NC(N)=O	5.3 µM	1.3 mg/kg
Cl.Cl.N=C(N)Nc1nc(CSCCC(=N)NC(N)=O)cs1	0.074 µM	0.0064 mg/kg
CN/C(=N\CCSCc1nc[nH]c1C)NC#N [CIMETIDINE]	2.7 µM	0.33 mg/kg
